Most compounds without a hit are left out; they make up all but 7.4% or so of the library.
JNK3 blocker = blocks human JNK3 kinase activity; P53779; purified JNK3 kinase activity, HTS; inhibition, % at 8 µM; 60,000 tested, 0.61% active; in the data active = inhibition above about 17%;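 also: 0% = DMSO and 100% = reference inhibitor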
Jurkat viability = cytotoxicity toward Jurkat cells; AID 463; inhibition, % at 4 µM; 56,000 tested, 1.2% active; Jurkat E6.1 viability, ATP luminescence, 48 h;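 active = inhibition above the mean inhibition of all tested compounds plus 3 SD, cut at about 28% in these data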
M1 antag = M1 muscarinic receptor (rat) antagonism. B-score at 10 µM. AID 628. 64,000 tested, 3.4% active. CHO-M1 cells, Fluo-4 calcium, ACh EC80 antagonist mode; hits give low values;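 active = calcium fluorescence response, raw or row-and-column corrected B-score, differing from the plate sample mean either way at a set confidence level, mostly lower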
S1P1 ag-PAM = activates or potentiates agonism at human S1P1 receptor; P21453; S1P1 CRE-bla cells, forskolin, beta-lactamase FRET, potentiator mode; S1P1 agonist co-added at EC20, 2 nM; 100% = saturating reference agonist, 0% = basal; activation, % at 9.5 µM; 56,000 tested, 0.57% active;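 active = activation above a cutoff set at the mean activation of all tested compounds plus 3 SD, cut at about 54% in these data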;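 also: forskolin at 4 µM as EC80 and the EC20 agonist is SEW2871; 100% = SEW2871 at its EC100 plus forskolin at EC80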
M1 ag = activates the M1 muscarinic receptor | CHO-M1 cells, Fluo-4 calcium fluorescence, agonist mode; hits give high values | B-score at 10 µM | 64,000 tested, 3% active | AID 626;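 active = fluorescence rise, raw or as B-score row- and column-corrected plate score, outside the 99.7% band of its plate's samples, either direction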
S1P3 ag = agonists of human S1P3 receptor; Q99500; S1P3 NFAT-BLA reporter cells, agonism, FRET ratio; relative to 1 µM S1P, basal subtracted; activation, % at 4.5 µM; 60,000 tested, 0.1% active;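 active = activation above the screen-wide mean plus 3 SD, cut at about 4.5% in these data, passing the limit was not always enough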
Target sequence (Q99500 whole entry, looked up): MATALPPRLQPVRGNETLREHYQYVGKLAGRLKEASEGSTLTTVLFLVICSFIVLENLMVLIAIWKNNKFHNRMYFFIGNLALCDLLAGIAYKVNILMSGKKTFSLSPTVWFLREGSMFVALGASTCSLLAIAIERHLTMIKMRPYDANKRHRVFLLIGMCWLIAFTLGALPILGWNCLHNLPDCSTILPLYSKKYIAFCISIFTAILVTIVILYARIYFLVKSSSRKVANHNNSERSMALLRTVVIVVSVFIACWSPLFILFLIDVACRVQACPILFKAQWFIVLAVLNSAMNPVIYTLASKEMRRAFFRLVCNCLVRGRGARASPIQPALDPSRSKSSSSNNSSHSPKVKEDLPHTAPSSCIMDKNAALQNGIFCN
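Assay system: stable CHO line with human S1P3, Gα16, NFAT-BLA reporter; Detection: FRET β-lactamase substrate fluorescence, excitation 405 nm, 460/535 nm emission ratio, background-subtracted; Read-out: percent activation versus median 1 µM S1P response, basal-subtracted, per plate; Incubation: cells plated overnight, compound 4 h 37 °C, substrate 2 h RT.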
Numbers without * were called inactive.

CSCCC(Nc1ncnc2ccc(Br)cc12)C(=O)O (stereo not drawn) was read as JNK3 blocker 19*, Jurkat viability 2, M1 antag 0.83, S1P1 ag-PAM 9, M1 ag -1.3 and S1P3 ag -1.
Cc1ccc(S(=O)(=O)n2nc(-c3ccco3)nc2SCc2ccccc2)cc1 was read as JNK3 blocker -8, Jurkat viability -1, M1 antag -1.2, M1 ag 2.2* and S1P3 ag -1.
`CC(=NCCCn1ccnc1)C1=C(O)c2ccccc2C1=O` gave JNK3 blocker 29*, Jurkat viability -6, M1 antag 0.0071, S1P1 ag-PAM -3, M1 ag -1.5 and S1P3 ag -1.
Screening CCc1nc(SCC(=O)Nc2ccnc3ccccc23)n[nH]1 returned JNK3 blocker -4, Jurkat viability 4, M1 antag -0.16, S1P1 ag-PAM 9, M1 ag -1.2 and S1P3 ag -1.
`Cc1ccc2nc3c(cc(C#N)c(=N)n3CC3CCCO3)c(=O)n2c1` (stereo not drawn) gave JNK3 blocker 5, Jurkat viability 8, M1 antag -1.4, S1P1 ag-PAM 5, M1 ag 9* and S1P3 ag -1.
For O=C(O)CC(CNS(=O)(=O)c1ccccc1)c1ccccc1 (stereo not drawn) the results were JNK3 blocker 3, Jurkat viability 0, M1 antag -0.037, S1P1 ag-PAM -21, M1 ag -0.91 and S1P3 ag 0.
COCCN1Cc2cccc(C(=O)NCc3ccc4c(c3)OCO4)c2C1=O was read as JNK3 blocker 23*, Jurkat viability 6, S1P1 ag-PAM 12 and S1P3 ag -1.
For c1ccc(Nc2cc(Nc3ccccc3)[nH]n2)cc1 the results were JNK3 blocker -1, Jurkat viability -1, M1 antag 0.18, S1P1 ag-PAM -7, M1 ag 0.91 and S1P3 ag 1.
Screening O=C(CCCCCn1c(=S)[nH]c2cc3c(cc2c1=O)OCO3)N1CCN(Cc2ccccc2)CC1 returned M1 antag -0.47 and M1 ag -0.049.
For Cc1nc(C)c2c(=O)cc(-c3ccccc3)[nH]c2n1 the results were JNK3 blocker -2, Jurkat viability 54*, M1 antag 1.7, S1P1 ag-PAM 13, M1 ag -1 and S1P3 ag -1.
`CC1(C)Cc2ccccc2-c2nnc(SCC(=O)N3CCN(c4ccccc4)CC3)n21` gave JNK3 blocker 1, Jurkat viability 10, M1 antag -0.5, S1P1 ag-PAM 6, M1 ag 3.3* and S1P3 ag 0.
For O=C1CCCc2[nH]nc(-c3cccnc3)c21 the results were M1 antag 0.29 and M1 ag -1.3.
For Cc1ccc(NC(=O)c2cc(-c3ccco3)on2)cc1 the results were JNK3 blocker -5, Jurkat viability -1, M1 antag -0.88, S1P1 ag-PAM 11, M1 ag -0.028 and S1P3 ag 0.
`CCC(=O)N1CCc2cc(Br)cc(S(=O)(=O)NCC3CCCN3CC)c21` (stereo not drawn) gave M1 antag 0.28 and M1 ag -0.2.
CCCCNc1ncnc2c1cnn2-c1ccc(Cl)cc1 was read as JNK3 blocker -1, Jurkat viability 86*, M1 antag -0.094, S1P1 ag-PAM 6, M1 ag -0.1 and S1P3 ag -1.
Screening CC(C)CNC(=O)C1CC(=O)OC12CCCCC2 (stereo not drawn) returned JNK3 blocker 4, Jurkat viability 3, M1 antag 2.1*, S1P1 ag-PAM 5, M1 ag 0.92 and S1P3 ag -1.
COc1ccc(-c2cc3nc(C)c(CCC(=O)N4CCCCC4)c(C)n3n2)c(OC)c1 was read as JNK3 blocker -6, Jurkat viability 0, M1 antag -0.0045, S1P1 ag-PAM 5, M1 ag 0.55 and S1P3 ag 0.
`COC(=O)N1CC(=O)N(OC)C1c1ccc(Cl)cc1Cl` (stereo not drawn) gave JNK3 blocker 0, Jurkat viability -2, M1 antag 0.32, S1P1 ag-PAM 0, M1 ag 1.2 and S1P3 ag -2.
`CC1=C(C)CS(=O)N(S(=O)(=O)c2ccc(Cl)cc2)C1` (stereo not drawn) gave JNK3 blocker 20*, Jurkat viability 69*, M1 antag 0.049, S1P1 ag-PAM 19, M1 ag -0.91 and S1P3 ag -1.
For Cc1nc2cccc(C(=O)NCc3ccccc3)c2o1 the results were JNK3 blocker 23*, Jurkat viability 12, M1 antag -0.19, S1P1 ag-PAM 17, M1 ag -0.034 and S1P3 ag -2.
For COc1cccc(C(=O)N(CN2CCCC2=O)c2cccc(Cl)c2)c1 the results were JNK3 blocker -6, Jurkat viability 12, M1 antag 1.1, S1P1 ag-PAM -13, M1 ag 1.1 and S1P3 ag -1.
COCCOC(=O)c1[nH]c2c(c1C)C(=O)CC(c1ccc(N(C)C)cc1)C2 (stereo not drawn) was read as JNK3 blocker -1, Jurkat viability -4, M1 antag 0.15, S1P1 ag-PAM -3, M1 ag -0.016 and S1P3 ag 0.
COc1cc(OC)c(C2C(C#N)=C(N)Oc3cc(C)n(CCCN4CCOCC4)c(=O)c32)cc1OC (stereo not drawn) was read as JNK3 blocker -3, Jurkat viability -3, M1 antag -1.2, S1P1 ag-PAM 2, M1 ag 1 and S1P3 ag -1.
For COc1cccc(CNC(=O)c2cc3oc4ccccc4c3n2C)c1OC the results were JNK3 blocker 2, Jurkat viability 29*, M1 antag 0.13, S1P1 ag-PAM -18, M1 ag 0.013 and S1P3 ag -1.
`Cc1ccc2c(n1)sc1c(N)ncnc12` gave JNK3 blocker 5, Jurkat viability -4, M1 antag 0.65, S1P1 ag-PAM -42, M1 ag 0.51 and S1P3 ag 1.
COC(=O)CCSCC(=O)Nc1nnc(C)s1 was read as JNK3 blocker 4, Jurkat viability -4, M1 antag 0.41, S1P1 ag-PAM 10, M1 ag 0.22 and S1P3 ag 0.
CCn1c2ccccc2c2cc(Nc3cc(C)nc4ncnn34)ccc21 was read as JNK3 blocker 1, Jurkat viability 99*, M1 antag -0.13, S1P1 ag-PAM -100, M1 ag 2 and S1P3 ag -1.
CN(C)CC(O)COc1cc2ccccc2cc1C(=O)N1CCCCC1 (stereo not drawn) was read as JNK3 blocker 0, Jurkat viability 7, M1 antag -0.027, S1P1 ag-PAM -1, M1 ag -0.093 and S1P3 ag 0.

From PubChem BioAssay
